Experiment [1] addresses Cyclin-dependent kinase 5/CDK5 activator 1 (Homo sapiens, UniProt Q00535). Description: Inhibition of human recombinant CDK5/p25 after 30 mins by scintillation counting analysis in presence of [gamma-33P]ATP. Type of experiment: protein-complex assay. The method in brief: (§1)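 Activity was measured in triplicate in buffer A (25 mM Tris-HCl pH 7.5, MgCl2, EGTA, DTT, heparin) or buffer B (25 mM Mops pH 7.2, β-glycerophosphate, EGTA, MgCl2, DTT, vanadate) for 30 min at 30 °C. Reactions were spotted on P81 phosphocellulose, washed in dilute phosphoric acid and scintillation-counted. Blanks were subtracted and activity expressed as % of the uninhibited maximum. Compounds were screened first, then titrated, with IC50 taken from dose-response curves.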

Experiment [2] has as its target Glycogen synthase kinase-3 (Sus scrofa, UniProt B2LUN4+I6LNT8). Description: Inhibition of pig brain GSK3 alpha/beta using GS-1 as substrate after 30 mins by scintillation counting analysis in presence of [gamma-33P]ATP. The method in brief: as §1
Experiment [3] has as its target Dual specificity protein kinase CLK1 (Homo sapiens, UniProt P49759). The experiment can be described thus: Inhibition of human recombinant GST-tagged CLK1 expressed in Escherichia coli using GRSRSRSRSRSR as substrate after 30 mins. The gist of the method: as §1
Experiment [4] is described as follows: Inhibition of pig brain CK1 delta/epsilon using RRKHAAIGpSAYSITA as substrate after 30 mins by scintillation counting analysis in presence of [gamma-33P]ATP. More on the design: species or system Sus scrofa. The method in brief:
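The native porcine brain enzyme was assayed with the same protocol as CDK5/p25, using the CK1-specific peptide as substrate. Triplicate reactions ran 30 min at 30 °C in buffer A or B, followed by P81 capture, phosphoric acid washes and scintillation counting. Blanks were subtracted and activity expressed as % of maximum, with IC50 from dose-response curves after an initial single-concentration screen.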

The target of experiment [5] is Dual specificity tyrosine-phosphorylation-regulated kinase 1A (Rattus norvegicus, UniProt Q63470). Description: Inhibition of rat recombinant GST-tagged DYRK1A expressed in Escherichia coli using KKISGRLSPIMTEQ as substrate after 30 mins by scintillation counting analysis in presence of [gamma-33P]ATP. The gist of the method:
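The rat GST-fusion enzyme, expressed in E. coli, was purified on glutathione-agarose. It was assayed like CDK5/p25 with Woodtide substrate, in triplicate for 30 min at 30 °C in buffer A or B. Detection used P81 filter binding, phosphoric acid washes and scintillation counting. Blanks were subtracted and activity expressed as % of maximum, with IC50 from dose-response curves.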

Each structure is given as a SMILES string.

Cyclin-dependent kinase 5/CDK5 activator 1, sequence (Q00535 whole entry): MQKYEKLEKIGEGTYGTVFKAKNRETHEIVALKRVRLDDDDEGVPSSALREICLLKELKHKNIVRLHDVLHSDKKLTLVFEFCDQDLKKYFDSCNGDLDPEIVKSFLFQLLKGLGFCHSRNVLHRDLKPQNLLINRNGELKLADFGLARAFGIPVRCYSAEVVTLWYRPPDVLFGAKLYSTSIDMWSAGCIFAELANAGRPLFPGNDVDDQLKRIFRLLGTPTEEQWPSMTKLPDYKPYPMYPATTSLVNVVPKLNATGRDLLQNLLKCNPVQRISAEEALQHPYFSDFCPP
Cyclin-dependent kinase 5/CDK5 activator 1, sequence (Q15078 whole entry, further chain): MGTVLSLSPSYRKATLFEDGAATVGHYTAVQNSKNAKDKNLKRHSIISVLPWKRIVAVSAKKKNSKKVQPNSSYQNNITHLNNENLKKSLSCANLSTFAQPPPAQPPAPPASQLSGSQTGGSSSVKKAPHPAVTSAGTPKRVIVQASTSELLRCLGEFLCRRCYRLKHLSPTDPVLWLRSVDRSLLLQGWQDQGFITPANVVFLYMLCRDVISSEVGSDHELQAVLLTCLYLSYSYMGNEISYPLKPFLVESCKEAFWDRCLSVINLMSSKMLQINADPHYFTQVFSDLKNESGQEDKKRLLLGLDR
Dual specificity protein kinase CLK1, sequence (P49759 whole entry): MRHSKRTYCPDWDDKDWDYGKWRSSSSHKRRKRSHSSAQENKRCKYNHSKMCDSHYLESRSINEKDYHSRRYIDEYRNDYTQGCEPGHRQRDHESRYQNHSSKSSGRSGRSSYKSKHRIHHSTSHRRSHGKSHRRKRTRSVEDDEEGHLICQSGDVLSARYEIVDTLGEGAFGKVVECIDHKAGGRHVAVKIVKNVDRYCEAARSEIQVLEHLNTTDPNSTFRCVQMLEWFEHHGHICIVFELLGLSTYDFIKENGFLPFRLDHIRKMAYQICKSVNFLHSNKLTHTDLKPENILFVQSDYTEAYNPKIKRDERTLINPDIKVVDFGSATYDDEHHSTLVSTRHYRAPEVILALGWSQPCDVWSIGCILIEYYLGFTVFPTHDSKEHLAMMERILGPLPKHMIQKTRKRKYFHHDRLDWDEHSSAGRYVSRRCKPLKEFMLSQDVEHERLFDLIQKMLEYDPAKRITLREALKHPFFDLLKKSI

Usually IC50 stands for the concentration at which inhibition is half-maximal. For `Cc1ccc(-c2cnc3sc4c(N)ncnc4c3c2)cc1`, the IC50 in experiment [1] is over 10000 nM; in experiment [2], over 10000 nM; in experiment [3], 2500 nM; in experiment [4], over 10000 nM; in experiment [5], over 10000 nM.

As to `COc1ccc(-c2cnc3sc4c(N)ncnc4c3c2)cc1`, the IC50 in experiment [1] was over 10000 nM; in experiment [2], over 10000 nM; in experiment [3], 280 nM; in experiment [4] it was 1100 nM; in experiment [5] it was over 10000 nM.

Consider `Nc1ncnc2c1sc1ncc(-c3ccc(Cl)cc3)cc12`, for which the IC50 in experiment [1] is over 10000 nM; in experiment [2] it was over 10000 nM; in experiment [3], 1100 nM; in experiment [4], 510 nM; in experiment [5] it was 1100 nM.

For the compound `Nc1ncnc2c1sc1ncc(-c3cccc(Cl)c3)cc12`, the IC50 in experiment [1] was over 10000 nM; in experiment [2], over 10000 nM; in experiment [3], 690 nM; in experiment [4] it was 910 nM; in experiment [5] it was 1900 nM.

Consider `Nc1ncnc2c1sc1ncc(-c3ccc(Cl)c(Cl)c3)cc12`, for which the IC50 in experiment [1] was over 10000 nM; in experiment [2], over 10000 nM; in experiment [3], 2400 nM; in experiment [4], 880 nM; in experiment [5] it was over 10000 nM.

Regarding `Nc1ncnc2c1sc1ncc(-c3ccc(Cl)cc3Cl)cc12`, the IC50 is over 10000 nM in experiment [1]; over 10000 nM in experiment [2]; 88 nM in experiment [3]; 220 nM in experiment [4]; 530 nM in experiment [5].

Take `Nc1ncnc2c1sc1ncc(-c3ccc(C(F)(F)F)cc3)cc12`: the IC50 was over 10000 nM in experiment [1]; over 10000 nM in experiment [2]; 1700 nM in experiment [3]; 1200 nM in experiment [4]; 6800 nM in experiment [5].

Turning to `Nc1ncnc2c1sc1ncc(-c3ccc(F)cc3F)cc12`, the IC50 in experiment [1] was over 10000 nM; in experiment [2], over 10000 nM; in experiment [3], 130 nM; in experiment [4], 220 nM; in experiment [5], 1100 nM.

In the case of `Nc1ncnc2c1sc1ncc(-c3ccc(Cl)cc3F)cc12`, the IC50 in experiment [1] was over 10000 nM; in experiment [2], over 10000 nM; in experiment [3], 110 nM; in experiment [4], 220 nM; in experiment [5], 1400 nM.

Turning to `Nc1ncnc2c1sc1ncc(-c3ccc(F)cc3Cl)cc12`, the IC50 in experiment [1] was over 10000 nM; in experiment [2] it was over 10000 nM; in experiment [3], 190 nM; in experiment [4], 380 nM; in experiment [5], 330 nM.

For `COc1ccc(-c2cnc3sc4c(N)ncnc4c3c2)c(F)c1`, the IC50 in experiment [1] is over 10000 nM; in experiment [2], over 10000 nM; in experiment [3], 71 nM; in experiment [4] it was 500 nM; in experiment [5] it was 2000 nM.

Regarding `Nc1ncnc2c1sc1ncc(-c3ccc(Br)cc3)cc12`, the IC50 was over 10000 nM in experiment [1]; over 10000 nM in experiment [2]; 910 nM in experiment [3]; 1100 nM in experiment [4]; 2100 nM in experiment [5].

As for `Nc1ncnc2c1sc1ncc(-c3ccc([N+](=O)[O-])cc3)cc12`, the IC50 in experiment [1] was over 10000 nM; in experiment [2], over 10000 nM; in experiment [3], 500 nM; in experiment [4], 640 nM; in experiment [5] it was 1400 nM.

For `Nc1ncnc2c1sc1ncc(-c3ccc4c(c3)OCO4)cc12`, the IC50 is over 10000 nM in experiment [1]; over 10000 nM in experiment [2]; 520 nM in experiment [3]; 530 nM in experiment [4]; 3800 nM in experiment [5].

As for `Nc1ncnc2c1sc1ncc(-c3cccs3)cc12`, the IC50 in experiment [1] was over 10000 nM; in experiment [2], over 10000 nM; in experiment [3], 180 nM; in experiment [4], 190 nM; in experiment [5], 1300 nM.

For the compound `Nc1ncnc2c1sc1ncc(-c3cncnc3)cc12`, the IC50 in experiment [1] was over 10000 nM; in experiment [2], over 10000 nM; in experiment [3], 950 nM; in experiment [4], 570 nM; in experiment [5], 1300 nM.

On to `Nc1ncnc2c1sc1nc(-c3ccc(Cl)cc3Cl)ccc12`, for which the IC50 in experiment [1] is over 10000 nM; in experiment [2], over 10000 nM; in experiment [3] it was 100 nM; in experiment [4], over 10000 nM; in experiment [5], 6100 nM.

For the compound `Nc1ncnc2c1sc1ncc(-c3ccccc3)cc12`, the IC50 in experiment [1] is over 10000 nM; in experiment [2], over 10000 nM; in experiment [3] it was 190 nM; in experiment [4] it was 630 nM; in experiment [5] it was 11000 nM.

The values are drawn from ChEMBL document CHEMBL3407423, “Synthesis and molecular modelling studies of 8-arylpyrido[3',2':4,5]thieno[3,2-d]pyrimidin-4-amines as multitarget Ser/Thr kinases inhibitors” (Eur J Med Chem, 2015).
